According to ChEMBL document CHEMBL2417506, “Synthesis and antiprotozoal activity of original porphyrin precursors and derivatives” (Eur J Med Chem, 2013):
Active and inactive are the calls of the source. No cut-off for these calls is given here.

Tests used:
Leishmania donovani [1] = experiment: Antileishmanial activity against amastigotes forms of Leishmania donovani MHOM/ET/67/HU3 infected in Swiss mouse peritoneal macrophages at 20 uM after 5 days; assay type: functional, organism-based
Method in brief: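 Peritoneal macrophages from female Swiss mice (18–20 g) infected after 24 h with stationary-phase L. donovani promastigotes at 10 parasites per macrophage. Free promastigotes removed at 18 h, then amastigotes treated. Medium with drug renewed at 48 h, stopped at day 5. Percentage of infected macrophages scored microscopically after Giemsa staining. Run in triplicate.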

Plasmodium falciparum = experiment: Antimalarial activity against Plasmodium falciparum 3D7 infected in human O positive erythrocytes assessed as reduction of parasite growth after 24 to 44 hrs by Giemsa staining; assay type: functional, organism-based
Method in brief: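 Sorbitol-synchronized ring-stage 3D7 parasites in O+ erythrocytes (5% v/v suspension, 0.5% parasitemia) exposed to compounds from DMSO stock for 44 h at 37 °C. Growth measured by pLDH ELISA after freeze-thaw hemolysis and by Giemsa thin smears at 24 and 44 h, counting at least 5000 erythrocytes. Expressed as % reduction against medium-only control.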

[2] = system: Trypanosoma brucei brucei; experiment: Trypanocidal activity against Trypanosoma brucei brucei by drug incubation infectivity test; assay type: functional; conditions: read-out: MEC
[3] = Cytotoxicity against Swiss mouse peritoneal macrophages at 20 uM after 5 days by MTT assay; assay type: cell-based, Peritoneal macrophage cell
Method in brief: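 Thioglycolate-elicited peritoneal macrophages from female Swiss mice, 5 × 10^4/well in RPMI 1640 with 10% FCS, 25 mM Hepes and 2 mM L-glutamine. Washed at 4 h to remove fibroblasts. Drug-containing medium added at 48 h, stopped at day 5. Viability read by MTT.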

Leishmania donovani [4] = experiment: Antileishmanial activity against promastigote forms of Leishmania donovani MHOM/ET/67/HU3 after 3 days by MTT assay; assay type: functional, organism-based; conditions: MHOM/ET/67/HU3, 72 h
Method in brief: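 Log-phase promastigotes at 10^6 cells/mL in supplemented M-199. Serial dilutions gave final concentrations of 100 µM to 50 nM, in triplicate. Incubated 3 days at 27 °C, dark, 5% CO2. Viability read by MTT reduction, with Triton X100/HCl lysis and absorbance at 570 nm. IC50 ± SD.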

Plasmodium berghei [5] = experiment: Antimalarial activity against chloroquine-sensitive Plasmodium berghei NK-173 infected in Swiss albino mouse assessed as quantal survival at 100 mg/kg, ip administered 4 times per day for 3 days measured on day 7; assay type: functional, organism-based; design: dose 100 mg/kg
Method in brief: (§1)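 Female Swiss albino mice (18–20 g) were infected i.v. on day 0 with 10^6 parasitized RBC in 0.2 ml PBS from a donor mouse, in groups of 10. Dosing was i.p. over days 0–3 and stopped if toxicity appeared. Chloroquine control was 100 µmoles/kg. Giemsa tail smears and RBC counts were taken on days 4, 7, 8, 9, 10 and 14. Mice were followed for deaths.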

Mus musculus [6] = experiment: Toxicity in chloroquine-sensitive Plasmodium berghei NK-173 infected Swiss albino mouse assessed as mortality at 100 mg/kg, ip administered 4 times per day for 3 days measured up to 4 days; assay type: organism-based; design: dose 100 mg/kg, route intraperitoneal; conditions: in vivo; method in brief: as §1
Plasmodium berghei [7] = experiment: Antimalarial activity against chloroquine-sensitive Plasmodium berghei NK-173 infected in Swiss albino mouse assessed as quantal survival at 100 mg/kg, ip administered 4 times per day for 3 days measured on day 8; assay type: functional, organism-based; design: dose 100 mg/kg; method in brief: as §1
Plasmodium berghei [8] = experiment: Antimalarial activity against chloroquine-sensitive Plasmodium berghei NK-173 infected in Swiss albino mouse assessed as quantal survival at 100 mg/kg, ip administered 4 times per day for 3 days measured on day 14; assay type: functional, organism-based; design: dose 100 mg/kg; method in brief: as §1
Plasmodium berghei [9] = experiment: Antimalarial activity against chloroquine-sensitive Plasmodium berghei NK-173 infected in Swiss albino mouse assessed as host survival at 100 mg/kg, ip administered 4 times per day for 3 days measured on day 30; assay type: functional; conditions: NK-173, ip, route intraperitoneal; method in brief: as §1
Plasmodium berghei [10] = experiment: Antimalarial activity against chloroquine-sensitive Plasmodium berghei NK-173 infected in Swiss albino mouse assessed as quantal survival at 100 mg/kg, ip administered 4 times per day for 3 days measured on day 10; assay type: functional, organism-based; design: dose 100 mg/kg; method in brief: as §1
Plasmodium berghei [11] = experiment: Antimalarial activity against chloroquine-sensitive Plasmodium berghei NK-173 infected in Swiss albino mouse assessed as reduction parasitemia at 51.5 mg/kg, ip treated […] by Giemsa staining relative to control; assay type: functional; design: scale not given: the % may be the effect or the level left; conditions: route intraperitoneal
Method in brief: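 Four-day Peters test in female Swiss albino mice (18–20 g), groups of 10. Infected i.v. on day 0 with 10^6 parasitized RBC in 0.2 ml PBS, then dosed i.p. on days 0–3, stopped if toxicity appeared. Parasitemia read from Giemsa-stained tail-blood smears and reported as % reduction at day 4.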

Plasmodium berghei [12] = experiment: Antimalarial activity against chloroquine-sensitive Plasmodium berghei NK-173 infected in Swiss albino mouse assessed as quantal survival at 51.5 mg/kg, ip administered 4 times per day for 3 days measured on day 10; assay type: functional, organism-based; design: dose 51.5 mg/kg; method in brief: as §1
Plasmodium berghei [13] = experiment: Antimalarial activity against chloroquine-sensitive Plasmodium berghei NK-173 infected in Swiss albino mouse assessed as quantal survival at 51.5 mg/kg, ip administered 4 times per day for 3 days measured on day 9; assay type: functional, organism-based; design: dose 51.5 mg/kg; method in brief: as §1
Plasmodium berghei [14] = experiment: Antimalarial activity against chloroquine-sensitive Plasmodium berghei NK-173 infected in Swiss albino mouse assessed as quantal survival at 51.5 mg/kg, ip administered 4 times per day for 3 days measured on day 14; assay type: functional, organism-based; design: dose 51.5 mg/kg; method in brief: as §1
Plasmodium berghei [15] = experiment: Antimalarial activity against chloroquine-sensitive Plasmodium berghei NK-173 infected in Swiss albino mouse assessed as quantal survival at 51.5 mg/kg, ip administered 4 times per day for 3 days measured on day 8; assay type: functional, organism-based; design: dose 51.5 mg/kg; method in brief: as §1
Plasmodium berghei [16] = experiment: Antimalarial activity against chloroquine-sensitive Plasmodium berghei NK-173 infected in Swiss albino mouse assessed as quantal survival at 51.5 mg/kg, ip administered 4 times per day for 3 days measured on day 7; assay type: functional, organism-based; design: dose 51.5 mg/kg; method in brief: as §1
Mus musculus [17] = experiment: Toxicity in chloroquine-sensitive Plasmodium berghei NK-173 infected Swiss albino mouse assessed as mortality at 51.5 mg/kg, ip administered 4 times per day for 3 days measured up to 4 days; assay type: organism-based; design: dose 51.5 mg/kg, route intraperitoneal; conditions: in vivo; method in brief: as §1
Plasmodium berghei [18] = experiment: Antimalarial activity against chloroquine-sensitive Plasmodium berghei NK-173 infected in Swiss albino mouse assessed as host survival at 51.5 mg/kg, ip administered 4 times per day for 3 days measured on day 30; assay type: functional; conditions: NK-173, ip, route intraperitoneal; method in brief: as §1

SMILES	Activity (Leishmania donovani [1])	minimal effective concentration [2]	CC50 at 120 h [3]	IC50 (Leishmania donovani [4])	further results
O=Cc1c2nc(c(-c3cccc(Br)c3)c3ccc(cc4nc(c(-c5cccc(Br)c5)c5ccc1[nH]5)C=C4)[nH]3)C=C2	inactive	> 100 µM	> 100 µM	≥ 100 µM	IC50 (Plasmodium falciparum): > 20 µM
COc1cc(-c2c3nc(cc4ccc([nH]4)c(-c4cc(OC)c(OC)c(OC)c4)c4nc(cc5ccc2[nH]5)C=C4)C=C3)cc(OC)c1OC	inactive	> 100 µM	> 100 µM	≥ 100 µM	IC50 (Plasmodium falciparum): > 20 µM
Brc1ccccc1C(c1ccc[nH]1)c1ccc[nH]1	inactive	> 100 µM	> 100 µM	44.7 µM	
C1=C/C(=C(\c2ccccc2)c2ccc[nH]2)N=C1	inactive	25 µM	> 100 µM	5.23 µM	
Brc1c2nc(c(-c3ccccc3)c3ccc([nH]3)c(Br)c3nc(c(-c4ccccc4)c4ccc1[nH]4)C=C3)C=C2	inactive	> 100 µM	> 100 µM	≥ 100 µM	IC50 (Plasmodium falciparum): 0.2 µM
COc1cc(/C(=C2\C=CC=N2)c2ccc[nH]2)cc(OC)c1OC	inactive	25 µM	> 100 µM	4.71 µM	
O=C1CC[C@@H](C(=O)O)N1 [PIDOLIC ACID]					Survival (Plasmodium berghei [5]): Active; Activity (Mus musculus [6]): Non-toxic; Survival (Plasmodium berghei [7]): Active; Survival (Plasmodium berghei [8]): inactive; survival at 100 mg/kg (Plasmodium berghei [9]): 0%; Survival (Plasmodium berghei [10]): inactive
O=C1CCCN1c1c2nc(c(-c3ccccc3)c3ccc([nH]3)c(Br)c3nc(c(-c4ccccc4)c4ccc1[nH]4)C=C3)C=C2	inactive	6.25 µM	> 100 µM	6.37 µM	
N=C(N)c1ccc(OCCCCCOc2ccc(C(=N)N)cc2)cc1 [PENTAMIDINE]		5 µM	26.3 µM	3.1 µM	
Clc1cccc(Cl)c1/C(=C1\C=CC=N1)c1ccc[nH]1	inactive	12.5 µM	> 100 µM	5.55 µM	
CCCCCCCCCCCCCCCCOP(=O)([O-])OCC[N+](C)(C)C [MILTEFOSINE]			15.8 µM	4.26 µM	
O=Cc1c2nc(c(-c3ccccc3)c3ccc(cc4nc(c(-c5ccccc5)c5ccc1[nH]5)C=C4)[nH]3)C=C2	inactive	> 100 µM	> 100 µM	≥ 100 µM	IC50 (Plasmodium falciparum): > 20 µM
Fc1c(F)c(F)c(/C(=C2\C=CC=N2)c2ccc[nH]2)c(F)c1F	inactive	12.5 µM	> 100 µM	3.61 µM	
O=C1CCCN1c1c2nc(c(-c3ccccc3)c3ccc([nH]3)c(N3CCCC3=O)c3nc(c(-c4ccccc4)c4ccc1[nH]4)C=C3)C=C2	inactive	> 100 µM	> 100 µM	≥ 100 µM	
Fc1c(F)c(F)c(C(c2ccc[nH]2)c2ccc[nH]2)c(F)c1F	inactive	> 100 µM	> 100 µM	44.1 µM	
C1=Cc2nc1cc1ccc([nH]1)c(-c1ccccc1)c1nc(cc3ccc([nH]3)c2-c2ccccc2)C=C1	inactive	> 100 µM	> 100 µM	≥ 100 µM	IC50 (Plasmodium falciparum): > 20 µM
COC(=O)[C@@H]1CCC(=O)N1c1c2nc(c(-c3cc(OC)c(OC)c(OC)c3)c3ccc([nH]3)c(N3C(=O)CC[C@H]3C(=O)OC)c3nc(c(-c4cc(OC)c(OC)c(OC)c4)c4ccc1[nH]4)C=C3)C=C2	inactive	100 µM	> 100 µM	≥ 100 µM	
COc1cc(C(c2ccc[nH]2)c2ccc[nH]2)cc(OC)c1OC	inactive	100 µM	> 100 µM	≥ 100 µM	
Brc1ccccc1/C(=C1\C=CC=N1)c1ccc[nH]1	inactive	50 µM	> 100 µM	5.38 µM	
COC(=O)[C@@H]1CCC(=O)N1c1c2nc(c(-c3cc(OC)c(OC)c(OC)c3)c3ccc(cc4nc(c(-c5cc(OC)c(OC)c(OC)c5)c5ccc1[nH]5)C=C4)[nH]3)C=C2	inactive		> 100 µM	≥ 100 µM	
c1ccc(C(c2ccc[nH]2)c2ccc[nH]2)cc1	inactive	> 100 µM	> 100 µM	≥ 100 µM	
CCN(CC)CCCC(C)Nc1ccnc2cc(Cl)ccc12 (centres undefined) [CHLOROQUINE]					Activity (Plasmodium berghei [11]): 100%; Survival (Plasmodium berghei [12]): Active; Survival (Plasmodium berghei [13]): Active; Survival (Plasmodium berghei [14]): Active; Survival (Plasmodium berghei [15]): Active; Survival (Plasmodium berghei [16]): Active; Activity (Mus musculus [17]): Non-toxic; survival at 51.5 mg/kg (Plasmodium berghei [18]): 100%
O=C1CCC(C(O)(c2ccccc2)c2ccccc2)N1c1c2nc(c(-c3ccccc3)c3ccc([nH]3)c(N3C(=O)CCC3C(O)(c3ccccc3)c3ccccc3)c3nc(c(-c4ccccc4)c4ccc1[nH]4)C=C3)C=C2 (centres undefined)	inactive	50 µM	> 100 µM	53 µM	
